Here are results for 17 molecules from ChEMBL document CHEMBL1137705, “Study of 5-nitroindazoles' anti-Trypanosoma cruzi mode of action: electrochemical behaviour and ESR spectroscopic studies” (Eur J Med Chem, 2009).

Experiment [1] relates to Trypanosoma cruzi. The experiment is described as follows: Antitrypanosomal activity against Trypanosoma cruzi SN3 trypomastigotes infected in african green monkey Vero cells assessed as parasite viability at 11 uM after 24 hrs by MTT assay. Format: functional. The method in brief:
(§1)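 Vero cells were infected with SN-3 metacyclic trypomastigotes, then reinfected at 1 × 10⁶ parasites per 25 cm². Harvested trypomastigotes (1 × 10⁷) were incubated in FBS-RPMI at 37 °C for 24 h with or without compound. MTT was added to an aliquot at 0.5 mg/mL final, 28 °C for 4 h. SDS–HCl solubilisation ran overnight. Read-out was A570, reference 690 nm; untreated parasites = 100% viability.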

For experiment [2], the system named is Trypanosoma cruzi. Briefly: Growth inhibition of Trypanosoma cruzi CL-Brener clone epimastigotes […] at 25 uM measured on […] by Brener method. Format: functional. To be noted: 120 h, read-out: GI. The method in brief:
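Axenic epimastigote culture (CL Brener) ran at 28 °C in BHI-tryptose with 5% FBS. Start density was 1 × 10⁶ cells/mL, with drug added from a DMSO stock (final ≤0.4%). %GI = {1 − [(Ap − A0p)/(Ac − A0c)]} × 100, using A600 at day 5 and day 0, drug versus drug-free control. Means of three experiments.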

Experiment [3] deals with Trypanosoma cruzi. The experiment is described as follows: Antitrypanosomal activity against Trypanosoma cruzi CL-Brener clone epimastigotes […] measured on […] by Brener method. The note with it: 120 h. Format: functional, organism-based. The method in brief: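 CL Brener epimastigotes were grown axenically at 28 °C in BHI-tryptose with 5% FBS. Day-0 inoculum was 1 × 10⁶ cells/mL from a 10-day stationary culture. Drug came from a DMSO stock, with final DMSO ≤0.4%; control had 0.4% DMSO and no drug. A600 was read daily. IC50 was the concentration reducing the day-5 absorbance ratio versus control to 50%.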

The test system of experiment [4] is Trypanosoma cruzi. Briefly: Antitrypanosomal activity against Trypanosoma cruzi SN3 trypomastigotes infected in african green monkey Vero cells assessed as parasite viability at 12.5 uM after 24 hrs by MTT assay. Format: functional. Background: Tetrazolium dyes change colour on reduction, which living cells bring about.
Experiment [5] relates to Trypanosoma cruzi. The experiment is described as follows: Antitrypanosomal activity against Trypanosoma cruzi SN3 trypomastigotes infected in african green monkey Vero cells assessed as parasite viability at 16.4 uM after 24 hrs by MTT assay. Format: functional.
The test system of experiment [6] is Trypanosoma cruzi. Briefly: Antitrypanosomal activity against Trypanosoma cruzi SN3 trypomastigotes infected in african green monkey Vero cells assessed as parasite viability at 6.6 uM after 24 hrs by MTT assay. It is filed as functional.
In experiment [7] the test system is Trypanosoma cruzi. Briefly: Induction of nitro-anion radical production in epimastigotes form of Trypanosoma cruzi Tulahuen microsomes at 1 mM after 25 mins by ESR spectroscopy. Format: functional. The note with it: Microsome.
Experiment [8] deals with Trypanosoma cruzi. Briefly: Induction of nitro-anion radical production in epimastigotes form of Trypanosoma cruzi Tulahuen microsomes at 2 mM after 25 mins by ESR spectroscopy. It is filed as functional. The note with it: Microsome.
The subject of experiment [9] is Trypanosoma cruzi. Briefly: Antitrypanosomal activity against Trypanosoma cruzi SN3 trypomastigotes infected in african green monkey Vero cells assessed as parasite viability at 22 uM after 24 hrs by MTT assay. Format: functional. The method in brief: as §1

The structures appear in SMILES notation. The source made the active and inactive calls. The calls are words filed in the database; no cut-off is given here.

As a reminder, the IC50 is the concentration that inhibits the measured activity by half.

Consider `CCCCNCCCCCn1nc(OCc2ccccc2)c2cc([N+](=O)[O-])ccc21`, for which the Activity in the experiment on Trypanosoma cruzi [1] is on record as -0.37%. Besides, the inhibition of growth at 25 µM in the experiment on Trypanosoma cruzi [2] is 94%. The same molecule gave an IC50 with Trypanosoma cruzi [3] of 11 µM.
For `O=c1c2cc([N+](=O)[O-])ccc2n2n1CCOCC2`, the inhibition of growth at 25 µM in the experiment on Trypanosoma cruzi [2] amounted to 6%.
For the molecule `CN(C)CCCCCn1nc(OCc2ccccc2)c2ccccc21`, the inhibition of growth at 25 µM with Trypanosoma cruzi [2] was 18%.
In the case of `CN(C)CCCCCn1nc(OCc2ccccc2)c2cc([N+](=O)[O-])ccc21`, the Activity with Trypanosoma cruzi [4] turned out to be 0.49%. Moreover, in the experiment with Trypanosoma cruzi [2], the inhibition of growth at 25 µM was 100%.
On to `COc1nn(CCOCCN2CCCCC2)c2ccc([N+](=O)[O-])cc12`, for which the inhibition of growth at 25 µM with Trypanosoma cruzi [2] came out at 25%.
Turning to `O=[N+]([O-])c1ccc2c(c1)c(OCc1ccccc1)nn2CCOCCN1CCCCC1`, in the experiment with Trypanosoma cruzi [2], the inhibition of growth at 25 µM was found to be 24%.
Consider `CN(C)CCOCCn1nc(OCc2ccccc2)c2cc([N+](=O)[O-])ccc21`, for which the inhibition of growth at 25 µM with Trypanosoma cruzi [2] amounted to 80%. Moreover, the Activity in the experiment on Trypanosoma cruzi [5] was determined as 0.56%.
With `C[N+](C)([O-])CCOCCn1nc(OCc2ccccc2)c2cc([N+](=O)[O-])ccc21`, in the experiment with Trypanosoma cruzi [2], the inhibition of growth at 25 µM stood at 6%.
`O=c1c2cc([N+](=O)[O-])ccc2n2n1CCCCC2`: the inhibition of growth at 25 µM in the experiment with Trypanosoma cruzi [2] amounted to 4%.
With `O=[N+]([O-])c1ccc2c(c1)c(O)nn2CCOCCN1CCSCC1`, the inhibition of growth at 25 µM with Trypanosoma cruzi [2] was determined as 0%.
On to `CC1CS(=O)(=O)CCN1/N=C/c1ccc([N+](=O)[O-])o1` (configuration not stated) [NIFURTIMOX], for which, in the experiment with Trypanosoma cruzi [2], the inhibition of growth at 25 µM is 100%. The molecule further gave an IC50 in the experiment on Trypanosoma cruzi [3] of 3.4 µM.
With `O=[N+]([O-])c1ccc2c(c1)c(O)nn2CCOCCN1CCCCC1`, the inhibition of growth at 25 µM with Trypanosoma cruzi [2] was found to be 9%.
With `CN(C)CCOCCn1nc(O)c2cc([N+](=O)[O-])ccc21`, the inhibition of growth at 25 µM with Trypanosoma cruzi [2] was 3%.
Consider `O=[N+]([O-])c1ccc2c(c1)c(OCc1ccccc1)nn2CCCCCN1CCCCC1`, for which the Activity in the experiment with Trypanosoma cruzi [6] was determined as 0.29%. For the same molecule, in the experiment with Trypanosoma cruzi [2], the inhibition of growth at 25 µM is 100%.
`CCCCNCCCCCn1nc(OC)c2cc([N+](=O)[O-])ccc21`: the outcome in the experiment with Trypanosoma cruzi [7] and with Trypanosoma cruzi [8] was Active. Besides, the inhibition of growth at 25 µM in the experiment with Trypanosoma cruzi [2] was determined as 58%. In addition, in the experiment with Trypanosoma cruzi [9], the Activity was 40.04%. Further, the IC50 with Trypanosoma cruzi [3] amounted to 22 µM.
Regarding `O=[N+]([O-])c1ccc2c(c1)c(OCc1ccccc1)nn2CCOCCN1CCSCC1`, the inhibition of growth at 25 µM in the experiment on Trypanosoma cruzi [2] worked out at 20%.
With `O=[N+]([O-])c1ccc2c(c1)c(OCc1ccccc1)nn2CCOCC[N+]1([O-])CCCCC1`, the inhibition of growth at 25 µM with Trypanosoma cruzi [2] came out at 0%.
